In brackets after ≈: the same amount, converted by molar mass. Activity calls are given as the source filed them. The rule behind the calls is not given here.
Columns and labels:
[1] = system: NCI-H460; experiment: Cytotoxicity against human NCI-H460 cells assessed as growth inhibition at 40 ug/mL after 72 hrs by MTT assay; format: functional; conditions: NCI-H460, 72 h, read-out: GI
Method in brief: (§1)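 Growth inhibition by MTT after seeding at 2 × 10⁴ cells per well and growth to subconfluence, with 5-FU as positive control. MTT stock 5 mg/mL in PBS, 4 h formazan formation, then DMSO solubilisation and A570 read. Triplicate wells, three independent experiments, mean ± S.D.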

[2] = system: HepG2; experiment: Cytotoxicity against human HepG2 cells assessed as growth inhibition at 40 ug/mL after 72 hrs by MTT assay; format: functional; conditions: HepG2, 72 h, read-out: GI; method in brief: as §1
[3] = system: BGC-823; experiment: Cytotoxicity against human BGC823 cells after 72 hrs by MTT assay; format: functional, cell-based; conditions: for IC50: Homo sapiens, BGC-823, 72 h
Method in brief: (§2)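 Cells seeded at 2 × 10⁴ per well and grown to subconfluence before treatment. MTT (5 mg/mL stock in PBS) added, then 4 h incubation for formazan formation. Formazan dissolved in DMSO and absorbance read at 570 nm. IC50 determined from concentration-dependent inhibition. Assays run in triplicate across three independent experiments, reported as mean ± S.D.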

[4] = system: HepG2; experiment: Cytotoxicity against human HepG2 cells after 72 hrs by MTT assay; format: functional, cell-based; conditions: for IC50: Homo sapiens, HepG2, 72 h; method in brief: as §2
[5] = system: SGC-7901; experiment: Cytotoxicity against human SGC7901 cells after 72 hrs by MTT assay; format: functional, cell-based; conditions: for IC50: Homo sapiens, SGC-7901, 72 h; method in brief: as §2
[6] = system: BGC-823; experiment: Cytotoxicity against human BGC823 cells assessed as growth inhibition at 40 ug/mL after 72 hrs by MTT assay; format: functional; conditions: BGC-823, 72 h, read-out: GI; method in brief: as §1
[7] = system: NCI-H460; experiment: Cytotoxicity against human NCI-H460 cells after 72 hrs by MTT assay; format: functional, cell-based; conditions: for IC50: Homo sapiens, NCI-H460, 72 h; method in brief: as §2
[8] = system: SGC-7901; experiment: Cytotoxicity against human SGC7901 cells assessed as growth inhibition at 40 ug/mL after 72 hrs by MTT assay; format: functional; conditions: SGC-7901, 72 h, read-out: GI; method in brief: as §1
[9] = system: SGC-7901; experiment: Cytotoxicity against human SGC7901 cells assessed as change in cell morphology at 20 ug/mL after 48 hrs by inverted microscopy; format: functional, cell-based
[10] = system: NCI-H460; experiment: Cytotoxicity against human NCI-H460 cells assessed as change in cell morphology at 20 ug/mL after 48 hrs by inverted microscopy; format: functional, cell-based

SMILES	inhibition of growth at 40 µg/mL [1]	inhibition of growth at 40 µg/mL [2]	IC50 [3]	IC50 [4]	IC50 [5]	inhibition of growth at 40 µg/mL [6]	IC50 [7]	inhibition of growth at 40 µg/mL [8]	Activity [3]	growth inhibition (GI) [3]	Activity [4]	growth inhibition (GI) [4]	growth inhibition (GI) [5]	growth inhibition (GI) [7]	Activity [9]	Activity [10]
Cn1cc(C(Nc2ccccn2)c2ccc(C(F)(F)F)cc2)c2ccccc21 (centres undefined)	71.4%	71.4%	16.8 µg/mL (≈ 44 µM)	12.9 µg/mL (≈ 33.8 µM)	13.8 µg/mL (≈ 36.2 µM)	71.4%	16 µg/mL (≈ 42 µM)	71.4%								
c1ccc(NC(c2ccccn2)c2c[nH]c3ccccc23)nc1 (centres undefined)			46.9 µg/mL (≈ 156 µM)	> 100 µg/mL	51.4 µg/mL (≈ 171 µM)		> 100 µg/mL									
Cn1cc(C(Nc2nc3ccccc3s2)c2ccccc2F)c2ccccc21 (centres undefined)			> 100 µg/mL	> 100 µg/mL	> 100 µg/mL		> 100 µg/mL									
Cn1cc(C(Nc2ccccn2)c2ccncc2)c2ccccc21 (centres undefined)			47.1 µg/mL (≈ 150 µM)	42.5 µg/mL (≈ 135 µM)	37.9 µg/mL (≈ 121 µM)		56 µg/mL (≈ 178 µM)									
c1ccc(C(Nc2ccccn2)c2c[nH]c3ccccc23)cc1 (centres undefined)			29.4 µg/mL (≈ 98.2 µM)	27.6 µg/mL (≈ 92.2 µM)	24.9 µg/mL (≈ 83.2 µM)		35.3 µg/mL (≈ 118 µM)									
Cn1cc(C(Nc2ccccn2)c2ccccn2)c2ccccc21 (centres undefined)			> 100 µg/mL	> 100 µg/mL	> 100 µg/mL		> 100 µg/mL									
Cn1cc(C(Nc2ccccn2)c2ccc(Cl)cc2)c2ccccc21 (centres undefined)		73.6%	30.8 µg/mL (≈ 88.5 µM)	25.5 µg/mL (≈ 73.3 µM)	25 µg/mL (≈ 71.9 µM)		32.1 µg/mL (≈ 92.3 µM)	70.8%								
Cn1cc(C(Nc2ccccn2)c2ccccc2F)c2ccccc21 (centres undefined)			64.2 µg/mL (≈ 194 µM)	43.2 µg/mL (≈ 130 µM)	86.2 µg/mL (≈ 260 µM)		92.6 µg/mL (≈ 279 µM)									
O=c1[nH]cc(F)c(=O)[nH]1 [FLUOROURACIL]			8.2 µg/mL (≈ 63 µM)	9.3 µg/mL (≈ 71.5 µM)	8.7 µg/mL (≈ 66.9 µM)		7.2 µg/mL (≈ 55.4 µM)		Dose-dependent effect	66.8%	Dose-dependent effect	66.8%	66.8%	66.8%		
Clc1ccc(C(Nc2ccccn2)c2c[nH]c3ccccc23)cc1 (centres undefined)	71.4%	71.4%	22.8 µg/mL (≈ 68.3 µM)	18.6 µg/mL (≈ 55.7 µM)	19.2 µg/mL (≈ 57.5 µM)	71.4%	17.4 µg/mL (≈ 52.1 µM)	71.4%								
Fc1ccc(C(Nc2ccccn2)c2c[nH]c3ccccc23)cc1 (centres undefined)	71.4%	71.4%	21.8 µg/mL (≈ 68.7 µM)	23 µg/mL (≈ 72.5 µM)	21.5 µg/mL (≈ 67.7 µM)	71.4%	24 µg/mL (≈ 75.6 µM)	71.4%								
CN(C)Cc1c[nH]c2ccccc12 [GRAMINE]			62.8 µg/mL (≈ 360 µM)	> 100 µg/mL	77.3 µg/mL (≈ 444 µM)		74.5 µg/mL (≈ 428 µM)									
Fc1ccccc1C(Nc1nc2ccccc2s1)c1c[nH]c2ccccc12 (centres undefined)			8.1 µg/mL (≈ 21.7 µM)	7 µg/mL (≈ 18.7 µM)	9.4 µg/mL (≈ 25.2 µM)		12.1 µg/mL (≈ 32.4 µM)		Dose-dependent effect		Dose-dependent effect					
Clc1ccccc1C(Nc1ccccn1)c1c[nH]c2ccccc12 (centres undefined)	71.4%	71.4%	22.7 µg/mL (≈ 68 µM)	13.1 µg/mL (≈ 39.2 µM)	14.9 µg/mL (≈ 44.6 µM)	71.4%	12.2 µg/mL (≈ 36.5 µM)	71.4%							Active	Active
Clc1ccccc1C(Nc1nc2ccccc2s1)c1c[nH]c2ccccc12 (centres undefined)			8.1 µg/mL (≈ 20.8 µM)	9 µg/mL (≈ 23.1 µM)	10.5 µg/mL (≈ 26.9 µM)		13.2 µg/mL (≈ 33.9 µM)								Active	Active
Fc1ccc(C(c2c[nH]c3ccccc23)n2cncn2)cc1 (centres undefined)			10.3 µg/mL (≈ 35.2 µM)	8.4 µg/mL (≈ 28.7 µM)	8.2 µg/mL (≈ 28.1 µM)		10.7 µg/mL (≈ 36.6 µM)		Dose-dependent effect		Dose-dependent effect					
Fc1ccccc1C(Nc1ccccn1)c1c[nH]c2ccccc12 (centres undefined)	71.4%	71.4%	37.6 µg/mL (≈ 118 µM)	28.7 µg/mL (≈ 90.4 µM)	24.5 µg/mL (≈ 77.2 µM)	71.4%	24.9 µg/mL (≈ 78.5 µM)	71.4%								
FC(F)(F)c1ccc(C(Nc2ccccn2)c2c[nH]c3ccccc23)cc1 (centres undefined)	71.4%	71.4%	10.1 µg/mL (≈ 27.5 µM)	12.1 µg/mL (≈ 32.9 µM)	13.5 µg/mL (≈ 36.7 µM)	71.4%	8.6 µg/mL (≈ 23.4 µM)	71.4%							Active	Active
c1ccc(NC(c2ccncc2)c2c[nH]c3ccccc23)nc1 (centres undefined)			> 100 µg/mL	> 100 µg/mL	> 100 µg/mL		> 100 µg/mL									
Fc1ccc(C(c2c[nH]c3ccccc23)n2cccn2)cc1 (centres undefined)			5.7 µg/mL (≈ 19.6 µM)	8 µg/mL (≈ 27.5 µM)	8.5 µg/mL (≈ 29.2 µM)		8.5 µg/mL (≈ 29.2 µM)		Dose-dependent effect		Dose-dependent effect				Active	Active
Cn1cc(C(Nc2ccccn2)c2ccccc2Cl)c2ccccc21 (centres undefined)			39.2 µg/mL (≈ 113 µM)	26.5 µg/mL (≈ 76.2 µM)	27.1 µg/mL (≈ 77.9 µM)		66.7 µg/mL (≈ 192 µM)									
Cn1cc(C(Nc2ccccn2)c2ccc(F)cc2)c2ccccc21 (centres undefined)			51.6 µg/mL (≈ 156 µM)	38.6 µg/mL (≈ 116 µM)	51.9 µg/mL (≈ 157 µM)		49.1 µg/mL (≈ 148 µM)									

Source: ChEMBL document CHEMBL2203199, “Heterocycle-functional gramine analogues: solvent- and catalyst-free synthesis and their inhibition activities against cell proliferation” (Eur J Med Chem, 2012)
